Measured values published in ChEMBL document CHEMBL3856229, “Hybrid Antibiotic Overcomes Resistance in P. aeruginosa by Enhancing Outer Membrane Penetration and Reducing Efflux” (J Med Chem, 2016).
Activity calls are given as the source filed them. No cut-off for these calls is given here.

Legend:
[1] = test system: Staphylococcus aureus; assay: Antibacterial activity against Staphylococcus aureus ATCC 29213 after 24 hrs by microtitre broth dilution method; format: functional; settings: ATCC 29213, 24 h
[2] = test system: Escherichia coli; assay: Antibacterial activity against gentamicin-resistant Escherichia coli isolate CAN-ICU 61714 after 24 hrs by microtitre broth dilution method; format: functional; settings: isolate CAN-ICU 61714, 24 h
[3] = test system: Stenotrophomonas maltophilia; assay: Antibacterial activity against Stenotrophomonas maltophilia isolate CAN-ICU 62584 after 24 hrs by microtitre broth dilution method; format: functional; settings: isolate CAN-ICU 62584, 24 h
[4] = test system: Pseudomonas aeruginosa; assay: Antibacterial activity against multidrug/extremely drug-resistant/colistin-susceptible Pseudomonas aeruginosa isolate 101885; format: functional
[5] = test system: Pseudomonas aeruginosa; assay: Antibacterial activity against multidrug/extremely drug-resistant/colistin-susceptible Pseudomonas aeruginosa isolate 262-101856; format: functional
[6] = test system: Pseudomonas aeruginosa; assay: Antibacterial activity against multidrug-resistant/tobramycin-susceptible Pseudomonas aeruginosa isolate 86067; format: functional
[7] = test system: Escherichia coli; assay: Antibacterial activity against Escherichia coli ATCC 25922 after 24 hrs by microtitre broth dilution method; format: functional; settings: ATCC 25922, 24 h
[8] = test system: Escherichia coli; assay: Antibacterial activity against fluoroquinolone resistant Escherichia coli isolate 88273 harboring beta-lactamase CTX-M-15/TEM-1/OXA-1; format: functional
[9] = test system: Escherichia coli; assay: Antibacterial activity against fluoroquinolone resistant Escherichia coli isolate 90789 harboring beta-lactamase KPC-3/TEM-1; format: functional
[10] = test system: Escherichia coli; assay: Antibacterial activity against fluoroquinolone resistant Escherichia coli isolate 92969 harboring beta-lactamase CTX-M-15/OXA-1; format: functional
[11] = test system: Escherichia coli; assay: Antibacterial activity against fluoroquinolone resistant Escherichia coli isolate 95882 harboring beta-lactamase KPC-3/TEM-1; format: functional
[12] = test system: Escherichia coli; assay: Antibacterial activity against fluoroquinolone resistant Escherichia coli isolate ECMH01 harboring beta-lactamase NDM-1; format: functional
[13] = test system: Pseudomonas aeruginosa; assay: Bactericidal activity against Pseudomonas aeruginosa PAO1 at 2 times MIC up to 24 hrs by time-kill kinetic study; format: functional
How it was run: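 PAO1 was grown in MH broth with varying concentrations of the test agent; colistin at its MIC served as comparator. Viable counts (CFU) were followed up to 24 h. There were three independent experiments, and each point is the mean of three determinations ± SEM.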

[14] = Hemolytic activity in human erythrocytes at 1000 microg/ml after 30 mins by spectrometry; format: ADME, cell-based, Erythrocyte; settings: read-out: Activity
[15] = Cytotoxicity against human DU145 cells assessed as reduction in cell viability after 48 hrs by MTS assay; format: toxicity, cell-based, DU-145
[16] = Toxicity in Galleria mellonella upto 96 hrs
How it was run: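 Tolerability test in Galleria mellonella larvae, injected with doses up to a maximum of 600 mg/kg.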

[17] = test system: Pseudomonas aeruginosa; assay: Antibacterial activity against extremely drug-resistant Pseudomonas aeruginosa isolate 104354 infected in Galleria mellonella assessed as larvae survival at 75 mg/kg administered as single dose measured after 96 hrs; format: functional; settings: isolate 104354, 96 h
How it was run: (§1)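 Galleria mellonella larvae were infected with 10^6 CFU of XDR P. aeruginosa #104354, resistant to all antipseudomonal classes except colistin. A single injected drug dose was given 2 h post-infection: 50 mg/kg with survival read at 24 h, or 75 mg/kg with survival read at 96 h. Controls were infected untreated larvae and PBS-injected larvae. Two independent experiments of 15 larvae each (n = 30).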

[18] = test system: Pseudomonas aeruginosa; assay: Antibacterial activity against extremely drug-resistant Pseudomonas aeruginosa isolate 104354 infected in Galleria mellonella assessed as larvae survival administered as single dose measured after 24 to 96 hrs; format: functional; how it was run: as §1
[19] = test system: Pseudomonas aeruginosa; assay: Antibacterial activity against Pseudomonas aeruginosa PAO1 assessed as fractional inhibitory concentration index after 18 hrs in presence of vancomycin by checkerboard method; format: functional
How it was run: (§2)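 Checkerboard combinations of the hybrid with each partner antibiotic were tested against P. aeruginosa PAO1. Interaction is expressed as the fractional inhibitory concentration (FIC) index: ≤0.5 means synergy, 1–2 no interaction, ≥4 antagonism.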

[20] = test system: Pseudomonas aeruginosa; assay: Antibacterial activity against Pseudomonas aeruginosa PAO1 assessed as fractional inhibitory concentration index after 18 hrs in presence of chloramphenicol by checkerboard method; format: functional; how it was run: as §2
[21] = test system: Pseudomonas aeruginosa; assay: Antibacterial activity against Pseudomonas aeruginosa PAO1 assessed as fractional inhibitory concentration index after 18 hrs in presence of tobramycin by checkerboard method; format: functional; how it was run: as §2
[22] = test system: Pseudomonas aeruginosa; assay: Potentiation of ciprofloxacin induced antibacterial activity against multidrug/extremely drug-resistant Pseudomonas aeruginosa isolate PA260-97103 assessed as ciprofloxacin MIC at <= […] ug/ml (reference value: […] to […] ug/ml); format: functional
[23] = test system: Pseudomonas aeruginosa; assay: Potentiation of ciprofloxacin induced antibacterial activity against multidrug/extremely drug-resistant Pseudomonas aeruginosa isolate PA264-104354 assessed as ciprofloxacin MIC at <= […] ug/ml (reference value: […] to […] ug/ml); format: functional
[24] = test system: Pseudomonas aeruginosa; assay: Potentiation of ciprofloxacin induced antibacterial activity against pandrug-resistant Pseudomonas aeruginosa isolate 101243 assessed as ciprofloxacin MIC at <= […] ug/ml (reference value: 2 ug/ml); format: functional
[25] = test system: Pseudomonas aeruginosa; assay: Potentiation of moxifloxacin induced antibacterial activity against multidrug/extremely drug-resistant Pseudomonas aeruginosa isolate PA259-96918 assessed as moxifloxacin MIC at <= […] ug/ml (reference value: […] ug/ml); format: functional
[26] = test system: Pseudomonas aeruginosa; assay: Potentiation of moxifloxacin induced antibacterial activity against pandrug-resistant Pseudomonas aeruginosa isolate 91433 assessed as moxifloxacin MIC at <= […] ug/ml (reference value: 8 to […] ug/ml); format: functional
[27] = test system: Pseudomonas aeruginosa; assay: Antibacterial activity against multidrug/extremely drug-resistant Pseudomonas aeruginosa isolate PA262-101856 in presence of <= 4 ug/ml of ciprofloxacin (reference value: 4 ug/ml); format: functional
[28] = test system: Pseudomonas aeruginosa; assay: Antibacterial activity against multidrug/extremely drug-resistant Pseudomonas aeruginosa isolate PA262-101856 in presence of <= 4 ug/ml of moxifloxacin (reference value: 4 ug/ml); format: functional
[29] = test system: Pseudomonas aeruginosa; assay: Antibacterial activity against pandrug-resistant Pseudomonas aeruginosa isolate 91433 in presence of <= 4 ug/ml of moxifloxacin (reference value: 8 ug/ml); format: functional
[30] = test system: Pseudomonas aeruginosa; assay: Antimotility activity against Pseudomonas aeruginosa PAO1 assessed as reduction in flagellum-dependent swimming motility after 20 hrs; format: functional
How it was run: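 Swim plates (0.3% agar, dried and set for 60 min) were inoculated with PAO1 at OD600 1.0, with or without 0.25 µg/mL test agent. Plates were imaged after 20 h at 37 °C.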

[31] = test system: Pseudomonas aeruginosa; assay: Antimicrobial activity against Pseudomonas aeruginosa PAO750; format: functional
How it was run: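 MICs were measured in PAO1 and in PAO750. PAO750 is a PAO1 derivative lacking the MexAB-OprM, MexCD-OprJ, MexEF-OprN, MexJK and MexXY efflux pumps and the outer membrane protein OpmH.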

[32] = test system: Pseudomonas aeruginosa; assay: Induction of inner membrane permeabilization in Pseudomonas aeruginosa PAO1 assessed as accumulation of propidium iodide at 8 ug/ml after 3 to 4 hrs by fluorescence microscopy; format: functional
How it was run: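 PAO1 cells were treated with 8 µg/mL for 3 h at 37 °C, then stained with the membrane-impermeable nucleic-acid dye propidium iodide. Fluorescence microscopy and DIC imaging were compared against untreated cells.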

## COc1c(N2C[C@@H]3CCCN(CCCCCCCCCCCCO[C@@H]4[C@@H](O[C@H]5O[C@H](CO)[C@@H](O)[C@H](N)[C@H]5O)[C@H](N)C[C@H](N)[C@H]4O[C@H]4O[C@H](CN)[C@@H](O)C[C@H]4N)[C@@H]3C2)c(F)cc2c(=O)c(C(=O)O)cn(C3CC3)c12.Cl.Cl.Cl.Cl.Cl
[1]
  MIC: 1 µg/mL
[2]
  MIC: 4 µg/mL
[3]
  MIC: 32 µg/mL
[4]
  MIC: 8 µg/mL
[5]
  MIC: 4 µg/mL
[6]
  MIC: 4 µg/mL
[7]
  MIC: 0.5 µg/mL
[8]
  MIC: ≥ 64 µg/mL
[9]
  MIC: ≥ 64 µg/mL
[10]
  MIC: ≥ 64 µg/mL
[11]
  MIC: ≥ 64 µg/mL
[12]
  MIC: ≥ 64 µg/mL
[13]
  Activity: Active
[14]
  hemolysis at 0.5 h, 1000 microg/ml: < 2.5%
[15]
  CC50 at 48 h: > 30 µM
[16]
  MTD at 96 h: 600 mg/kg
[17]
  survival at 75 mg/kg: 20%
[18]
  Activity: Dose-dependent effect
[19]
  fractional inhibitory concentration index (FICI): 0.26
[20]
  fractional inhibitory concentration index (FICI): 0.15
[21]
  fractional inhibitory concentration index (FICI): >2
[22]
  MIC: 1 µg/mL
[23]
  MIC: 1 µg/mL
[24]
  MIC: 0.06 µg/mL
[25]
  MIC: < 1 µg/mL
[26]
  MIC: 0.12 µg/mL
[27]
  MIC: < 0.5 µg/mL
[28]
  MIC: < 1 µg/mL
[29]
  MIC: < 1 µg/mL
[30]
  Activity: Dose-dependent effect
[31]
  MIC: 0.5 µg/mL
[32]
  Activity: Active
